Test results: paper PMC8808266 (Photochemistry and photobiology, 2021)

Legend:
Type in all cases: cell-based, human
OVCAR-4 cells = experiment: Fluorescence cell microscopy, probe uptake; conditions: 1 μM probe, 30 min, 37 °C, compared to control probes
In short: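 OVCAR-4 cells were maintained in RPMI-1640 with 10% FBS, 1% L-glutamine and 0.1 mM NEAA (37 °C, 5% CO2), grown to 70% confluency in chambered slides, then given 1 μM probe in medium for 30 min at 37 °C. After 3 PBS washes, they were fixed in cold 4% PFA (20 min, RT), Hoechst-stained (3 μM, 10 min) and imaged by epifluorescence. Mean intensity: 200-pixel rolling-ball subtraction, auto-threshold, average ± SEM.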

HT-1080 cells = experiment: Fluorescence cell microscopy, probe uptake; conditions: 1 μM probe, 30 min, 37 °C, compared to control probes
In short: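 HT-1080 cells were kept in EMEM with 10% FBS, 0.1 mM NEAA, 1.5 g/L bicarbonate, 1 mM pyruvate and 1% pen/strep (37 °C, 5% CO2), then grown to 70% confluency. They were exposed to 1 μM probe in medium for 30 min at 37 °C, washed ×3 with PBS, fixed in cold 4% PFA, Hoechst-stained and imaged (Cy5.5 filter). Intensity: rolling-ball background subtraction, auto-threshold, average ± SEM.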

A549 cells [1] = experiment: Colocalization / co-incubation with Cy3-cRGDfK; conditions: co-incubation with 1 μM Cy3-cRGDfK, 1 μM probe, 30 min
In short: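 Live A549 cells at 70% confluency in chambered slides were co-incubated 30 min at 37 °C with 1 μM Cy3-cRGDfK plus 1 μM test compound in medium. They were then PBS-washed ×3, Hoechst-stained (3 μM, 10 min, RT) and imaged by epifluorescence (TxRed and Cy5.5 filters). After 10-pixel rolling-ball background subtraction, Pearson's correlation coefficient was computed and reported as average ± SEM.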

A549 cells [2] = experiment: Competitive blocking study of probe uptake; conditions: repeated many times using fixed and living cells; excess cRGDfK or Cilengitide
In short: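 A549 cells at 70% confluency on 8-well slides received 200 μM cRGDfK or 50 μM cilengitide 5 min before the test compound; the blocker stayed during a 30 min, 37 °C incubation with 1 μM test compound. Cells were then PBS-washed ×3, fixed in cold 4% PFA (20 min, RT), Hoechst-stained (3 μM) and imaged. Intensity came from 200-pixel rolling-ball background subtraction and auto-threshold, as average ± SEM.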

Substance: DRGDG (bicyclic or more) [SF8(DRGDG)2]
- probe uptake (mean fluorescence intensity of epifluorescence micrographs) (OVCAR-4 cells): Enhanced uptake
- probe uptake (mean fluorescence intensity of epifluorescence micrographs) (HT-1080 cells): Enhanced uptake
- cell uptake of probe in the presence of Cy3-cRGDfK (A549 cells [1]): did not reduce cell uptake
- cell uptake of probe in competition imaging experiments (A549 cells [2]): not reduced
